From ChEMBL document CHEMBL3808357, “Discovery of N-(3-((1-Isonicotinoylpiperidin-4-yl)oxy)-4-methylphenyl)-3-(trifluoromethyl)benzamide (CHMFL-KIT-110) as a Selective, Potent, and Orally Available Type II c-KIT Kinase Inhibitor for Gastrointestinal Stromal Tumors (GISTs)” (J Med Chem, 2016) come the findings set out here.

Series [1] in a line: Antiproliferative activity against mouse BAF3 cells. The series is classed as cell-based.
Series [2] has as its target Mast/stem cell growth factor receptor Kit (Homo sapiens) (UniProt P10721). The series is described as follows: Inhibition of Tel-fused cKIT (unknown origin) transfected in mouse BAF3 cells assessed as decrease in cell proliferation after 72 hrs by celltiter-glo/CCK8 assay. The series is classed as cell-based. Put shortly:
(§1)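 Cells were seeded at 1 to 3 × 10⁴ cells/mL with serial compound concentrations and incubated 72 h at 37 °C, 5% CO₂. Viability was read by CellTiter-Glo luminescence or CCK-8 absorbance (450/655 nm). GI50 values are from triplicate testing. GIST-T1 and CHO were grown in DMEM/10% FBS; GIST-882, GIST-48B and MV4-11 in IMDM/10% FBS; other lines in RPMI 1640/10% FBS.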

For a further series, the system named is K562. As to the kind of experiment: Antiproliferative activity against BCR-ABL dependent human K562 cells assessed as reduction in cell viability after 72 hrs by celltiter-glo/CCK8 assay. The series is classed as functional. As to conditions: K562, 72 h. The method, boiled down: as §1
For series [3], the system named is Mast/stem cell growth factor receptor Kit (Homo sapiens), P10721 [V559D]. The series is described as follows: Inhibition of Tel-fused cKIT V559D mutant (unknown origin) transfected in mouse BAF3 cells assessed as decrease in cell proliferation after 72 hrs by celltiter-glo/CCK8 assay. The series is classed as cell-based. Put shortly: (§2)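 Stable BaF3 lines made by retroviral transduction with mutagenized TEL-KIT MSCV vectors, puromycin selection 48 h, then gradual IL-3 withdrawal until IL-3-independent; grown in RPMI 1640 with 10% FBS. Cells at 1 to 3 × 10⁴ cells/mL exposed to a concentration series for 72 h; viability read by CellTiter-Glo luminescence or CCK-8 absorbance (450/655 nm); GI50 from triplicate testing.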
Sequence of Mast/stem cell growth factor receptor Kit (Homo sapiens), P10721 [V559D] (P10721 whole entry V559D, the tested form may be a part): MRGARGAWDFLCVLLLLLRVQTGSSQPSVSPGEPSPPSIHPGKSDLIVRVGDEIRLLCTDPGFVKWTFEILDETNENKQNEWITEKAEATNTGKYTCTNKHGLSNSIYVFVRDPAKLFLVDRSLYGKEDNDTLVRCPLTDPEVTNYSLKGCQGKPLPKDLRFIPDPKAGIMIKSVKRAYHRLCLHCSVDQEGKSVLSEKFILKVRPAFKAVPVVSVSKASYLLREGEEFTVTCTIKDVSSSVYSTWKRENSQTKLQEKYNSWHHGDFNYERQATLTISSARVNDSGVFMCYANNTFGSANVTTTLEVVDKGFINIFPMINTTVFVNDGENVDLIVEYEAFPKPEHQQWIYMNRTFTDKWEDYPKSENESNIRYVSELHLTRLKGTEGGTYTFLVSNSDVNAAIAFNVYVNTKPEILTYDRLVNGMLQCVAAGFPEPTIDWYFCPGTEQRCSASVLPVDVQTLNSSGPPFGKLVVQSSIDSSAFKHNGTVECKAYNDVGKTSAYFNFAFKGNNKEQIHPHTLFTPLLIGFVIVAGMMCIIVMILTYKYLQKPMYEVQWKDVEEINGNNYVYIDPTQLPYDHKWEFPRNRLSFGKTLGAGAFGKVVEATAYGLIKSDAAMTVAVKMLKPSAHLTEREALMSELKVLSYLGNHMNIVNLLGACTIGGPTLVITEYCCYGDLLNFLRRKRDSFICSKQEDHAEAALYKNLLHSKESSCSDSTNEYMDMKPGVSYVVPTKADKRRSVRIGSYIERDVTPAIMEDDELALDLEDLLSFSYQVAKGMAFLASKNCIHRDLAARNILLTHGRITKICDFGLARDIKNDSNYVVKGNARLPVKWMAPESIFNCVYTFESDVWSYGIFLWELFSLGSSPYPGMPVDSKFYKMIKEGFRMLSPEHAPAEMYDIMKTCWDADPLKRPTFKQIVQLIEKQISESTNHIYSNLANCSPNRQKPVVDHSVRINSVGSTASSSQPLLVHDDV

Series [4] concerns Mast/stem cell growth factor receptor Kit (Homo sapiens), P10721 [V559D,V654A]. As to the kind of experiment: Inhibition of Tel-fused cKIT V559D/V654A double mutant (unknown origin) transfected in mouse BAF3 cells assessed as decrease in cell proliferation after 72 hrs by celltiter-glo/CCK8 assay. The series is classed as cell-based. The method, boiled down: as §2
Sequence of Mast/stem cell growth factor receptor Kit (Homo sapiens), P10721 [V559D,V654A] (P10721 whole entry V559D/V654A, the tested form may be a part): as the sequence (P10721 whole entry V559D, the tested form may be a part) above, with V654A counted along it
Series [5] has as its system Mast/stem cell growth factor receptor Kit (Homo sapiens), P10721 [N822K]. As to the kind of experiment: Inhibition of Tel-fused cKIT N822K mutant (unknown origin) transfected in mouse BAF3 cells assessed as decrease in cell proliferation after 72 hrs by celltiter-glo/CCK8 assay. The series is classed as cell-based.
Series [6] concerns Mast/stem cell growth factor receptor Kit (Homo sapiens), P10721 [V654A]. As to the kind of experiment: Inhibition of Tel-fused cKIT V654A mutant (unknown origin) transfected in mouse BAF3 cells assessed as decrease in cell proliferation after 72 hrs by celltiter-glo/CCK8 assay. The series is classed as cell-based. The method, boiled down:
as §2

Series [7] has as its target Mast/stem cell growth factor receptor Kit (Homo sapiens) (UniProt P10721). As to the kind of experiment: Inhibition of Tel-fused cKIT L567P mutant (unknown origin) transfected in mouse BAF3 cells assessed as decrease in cell proliferation after 72 hrs by celltiter-glo/CCK8 assay. The series is classed as cell-based.
The subject of series [8] is Mast/stem cell growth factor receptor Kit (Homo sapiens), P10721 [V559D,T670I]. As to the kind of experiment: Inhibition of Tel-fused cKIT T670I/V559D double mutant (unknown origin) transfected in mouse BAF3 cells assessed as decrease in cell proliferation after 72 hrs by celltiter-glo/CCK8 assay. The series is classed as cell-based. Put shortly:
as §2

Series [9] can be described thus: Antiproliferative activity against cKIT dependent human GISTT1 cells assessed as reduction in cell viability after 72 hrs by celltiter-glo/CCK8 assay. The following applies: GISTT1, 72 h. The series is classed as functional. Put shortly:
as §1

For another series, the system named is MV4-11. The series is described as follows: Antiproliferative activity against FLT3-ITD dependent human MV4-11 cells assessed as reduction in cell viability after 72 hrs by celltiter-glo/CCK8 assay. The series is classed as functional. The following applies: MV4-11, 72 h. The method, boiled down: as §1
Series [10] in a line: Antiproliferative activity against cKIT dependent human GIST882 cells assessed as reduction in cell viability after 72 hrs by celltiter-glo/CCK8 assay. The series is classed as functional. As to conditions: GIST882, 72 h. The method, boiled down:
as §1

Series [11] is described as follows: Antiproliferative activity against human GIST48B cells assessed as reduction in cell viability after 72 hrs by celltiter-glo/CCK8 assay. The series is classed as functional. The method, boiled down: as §1
Series [12] in a line: Antiproliferative activity against human U937 cells assessed as reduction in cell viability after 72 hrs by celltiter-glo/CCK8 assay. As to conditions: U-937, 72 h. The series is classed as functional. The method, boiled down:
as §1

Series [13] is described as follows: Antiproliferative activity against FLT3-ITD dependent human MOLM14 cells assessed as reduction in cell viability after 72 hrs by celltiter-glo/CCK8 assay. As to conditions: MOLM-14, 72 h. The series is classed as functional. Put shortly:
as §1

Series [14] is described as follows: Antiproliferative activity against human HL60 cells assessed as reduction in cell viability after 72 hrs by celltiter-glo/CCK8 assay. The series is classed as functional. The following applies: HL-60, 72 h. The method, boiled down:
as §1

Series [15] is described as follows: Antiproliferative activity against human Rec1 cells assessed as reduction in cell viability after 72 hrs by celltiter-glo/CCK8 assay. The series is classed as functional. The following applies: Rec1, 72 h. The method, boiled down: as §1
The nature of series [16]: Antiproliferative activity against CHL cells assessed as reduction in cell viability after 72 hrs by celltiter-glo/CCK8 assay. The following applies: chinese hamster. The series is classed as cell-based, Cricetulus griseus. The method, boiled down:
as §1

A short description of series [17]: Antiproliferative activity against CHO cells assessed as reduction in cell viability after 72 hrs by celltiter-glo/CCK8 assay. The series is classed as cell-based, Cricetulus griseus. The following applies: chinese hamster. The method, boiled down:
as §1

Each structure is given as a SMILES string.

Sequence of Mast/stem cell growth factor receptor Kit (Homo sapiens) (P10721 whole entry, the tested form may be a part): as the sequence (P10721 whole entry V559D, the tested form may be a part) above, with D559V counted along it
Sequence of Mast/stem cell growth factor receptor Kit (Homo sapiens), P10721 [V559D,T670I] (P10721 whole entry V559D/T670I, the tested form may be a part): as the sequence (P10721 whole entry V559D, the tested form may be a part) above, with T670I counted along it
Sequence of Mast/stem cell growth factor receptor Kit (Homo sapiens), P10721 [N822K] (P10721 whole entry N822K, the tested form may be a part): as the sequence (P10721 whole entry V559D, the tested form may be a part) above, with D559V, N822K counted along it
Sequence of Mast/stem cell growth factor receptor Kit (Homo sapiens), P10721 [V654A] (P10721 whole entry V654A, the tested form may be a part): as the sequence (P10721 whole entry V559D, the tested form may be a part) above, with D559V, V654A counted along it

Consider `C=CC(=O)N1CCC(Oc2cc(NC(=O)c3cccc(C(F)(F)F)c3)ccc2C)CC1`, for which the results for the GI50 (in series [1]; in series [2]; in the series with K562) were > 10 µM, 620 nM and 8.36 µM, respectively.
The like results for `Cc1ccc(NC(=O)Nc2ccc(Cl)c(C(F)(F)F)c2)cc1OC1CCN(C(=O)c2cccnc2)CC1` were, in that order, 3.3 µM, 2600 nM and 0.78 µM.
The matching figures for `Cc1ccc(NC(=O)c2cccc(C(F)(F)F)c2)cc1OC1CCN(C(=O)c2ccno2)CC1`: > 10 µM, 220 nM and 0.16 µM.
The matching figures for `Cc1ccc(NC(=O)c2ccc(C)c(C(F)(F)F)c2)cc1OC1CCN(C(=O)c2cncs2)CC1`: > 10 µM, 100 nM and 5.24 µM.
Take `Cc1ccc(NC(=O)c2ccc(CN3CCN(C)CC3)cc2)cc1Nc1nccc(-c2cccnc2)n1` [IMATINIB]: the concentration for 50% growth inhibition (GI50) in [1] was > 10 µM; in series [2], 400 nM; in [3], 39 nM; in series [4], 3000 nM; in series [5] it was 1290 nM; in series [6] it was 2490 nM. Moreover, the GI50 in [7] was 100 nM; in series [8], 6.67 µM; in series [9], 8 nM; with MV4-11 it was > 10 µM; in series [10], 14 nM; in [11], > 10 µM. Moreover, the GI50 in the series with K562 is 0.12 µM; in [12] it was > 10 µM; in [13] it was > 10 µM; in series [14], > 10 µM; in series [15] it was > 10 µM. The GI50 at 72 h in series [16] and in series [17] was > 10 µM in each case.
As for `CCC(=O)N1CCC(Oc2cc(NC(=O)c3cccc(C(F)(F)F)c3)ccc2C)CC1`, the GI50 in [1] is > 10 µM; in [2] it was 1550 nM; in the series with K562, > 10 µM.
For the compound `Cc1ccc(NC(=O)c2cccc(C(F)(F)F)c2)cc1OCCNC(=O)c1ccno1`, the 50% growth inhibitory concentration (GI50) in series [1] is > 10 µM; in series [2] it was 9970 nM; with K562, > 10 µM.
In the case of `Cc1ccc(NC(=O)c2cccc(C(F)(F)F)c2)cc1OC1CCN(C(=O)c2cccnc2)CC1`, the GI50 was > 10 µM in series [1], 110 nM in series [2] and 2.94 µM in the series on K562.
Turning to `Cc1ccc(NC(=O)c2cc(Cl)cc(C(F)(F)F)c2)cc1OC1CCN(C(=O)c2cccnc2)CC1`, the GI50 in series [1] was > 10 µM; in series [2] it was 160 nM; in the series with K562 it was 3.66 µM.
The like results for `Cc1ccc(NC(=O)c2cnc3ccccc3c2)cc1OC1CCN(C(=O)c2cccnc2)CC1` were, in that order, > 10 µM, 5550 nM and > 10 µM.
The matching figures for `Cc1ccc(NC(=O)c2ccc(C)c(C(F)(F)F)c2)cc1OC1CCN(C(=O)c2ccncc2)CC1`: 6.39 µM, 31 nM and 2.32 µM.
In the case of `COc1cccc(C(=O)Nc2ccc(C)c(OC3CCN(C(=O)c4cccnc4)CC3)c2)c1`, the GI50 in [1] is > 10 µM; in series [2], 1480 nM; in the series on K562, > 10 µM.
In the case of `O=C(Nc1ccc(Cl)c(OC2CCN(C(=O)c3cccnc3)CC2)c1)c1cccc(C(F)(F)F)c1`, the results for the GI50 (in series [1]; in series [2]; in the series on K562) were > 10 µM, 960 nM and 2.8 µM, respectively.
The like results for `O=C(Nc1cccc(OC2CCCN(C(=O)c3ccno3)C2)c1)c1cccc(C(F)(F)F)c1` (configuration not stated) were, in that order, > 10 µM, > 10000 nM and > 10 µM.
The like results for `Cc1ccc(NC(=O)c2cc(Cl)cc(C(F)(F)F)c2)cc1OC1CCN(C(=O)c2ccno2)CC1` were, in that order, > 10 µM, 150 nM and 1.95 µM.
Turning to `Cc1ccc(NC(=O)c2cccc(C(F)(F)F)c2)cc1OC1CCN(C(=O)c2ccccn2)CC1`, the GI50 was > 10 µM in series [1], 330 nM in series [2] and > 10 µM in the series with K562.
Take `Cc1ccc(NC(=O)c2cc(C(C)(C)C)on2)cc1OC1CCN(C(=O)c2cccnc2)CC1`: the GI50 in series [1] was > 10 µM; in series [2], 340 nM; in the series on K562 it was 9.92 µM.
The matching figures for `O=C(Nc1cccc(OC2CCN(C(=O)c3cccnc3)CC2)c1)c1cccc(C(F)(F)F)c1`: > 10 µM, 490 nM and > 10 µM.
The matching figures for `Cc1ccc(NC(=O)c2ccc3c(c2)OCO3)cc1OC1CCN(C(=O)c2cccnc2)CC1`: > 10 µM, 4800 nM and > 10 µM.
The matching figures for `Cc1ccc(NC(=O)c2cccc(C(F)(F)F)n2)cc1OC1CCN(C(=O)c2ccno2)CC1`: > 10 µM, > 10000 nM and > 10 µM.
Regarding `COc1ccc(NC(=O)c2cccc(C(F)(F)F)c2)cc1OC1CCN(C(=O)c2cccnc2)CC1`, the GI50 is > 10 µM in series [1], > 10000 nM in series [2] and > 10 µM in the series with K562.
Regarding `O=C(Nc1cccc(OC2CCCN(C(=O)c3cccnc3)C2)c1)c1cccc(C(F)(F)F)c1` (configuration not stated), the GI50 in series [1] is 8.07 µM; in series [2] it was 8070 nM; with K562, > 10 µM.
The like results for `Cc1ccc(NC(=O)c2cccc(C(F)(F)F)n2)cc1OC1CCN(C(=O)c2cccnc2)CC1` were, in that order, > 10 µM, > 10000 nM and > 10 µM.
The like results for `Cc1ccc(NC(=O)c2cc(F)cc(C(F)(F)F)c2)cc1OC1CCN(C(=O)c2cccnc2)CC1` were, in that order, > 10 µM, 150 nM and 4.56 µM.
On to `Cc1ccc(NC(=O)c2cccc(C(F)(F)F)c2)cc1OCCNC(=O)c1cccnc1`, for which the concentration for 50% growth inhibition (GI50) in [1] is > 10 µM; in series [2], 7940 nM; in the series with K562, > 10 µM.
As for `Cc1ccc(NC(=O)c2ccc(C)c(C(F)(F)F)c2)cc1OC1CCN(C(=O)c2cccnc2)CC1`, the figures for the GI50 (in [1]; in series [2]; in the series with K562) were 5.47 µM, 83 nM and 5.85 µM, respectively.
The matching figures for `Cc1ccc(NC(=O)c2ccc(C)c(C(F)(F)F)c2)cc1OC1CCN(C(=O)c2ccno2)CC1`: 8.94 µM, 65 nM and 1.96 µM.
